The list is not random: actives were taken first. Their share in the collection is about 4.1%.
KCC2 mod = KCC2 (human) Cl- transport modulation. KCC2 cells, thallium flux FluoZin-2 fluorescence. 190,000 compounds, 2.2% hits. AID 1456. Q9H2X9. B-score of Tl+ flux slope (higher = more flux/activation; lower = inhibition) at 10 µM;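 active = thallium flux slope and its plate-corrected score both differing from the plate sample mean at a set confidence after two filtering rounds, in either direction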;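 also: slope of fluorescence scaled to starting intensity during 10 to 20 s after thallium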
KCNK9 inh = blocks the human KCNK9 two-pore domain potassium channel | AID 488922 | 310,000 compounds, 1.2% hits | HEK293 KCNK9, FluxOR thallium flux fluorescence; hits give low values | Q9NPC2 | B-score at 10 µM;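 active = ratio B-score over 3 SD below the library mean, with starting fluorescence within 5 SD of its mean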;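 also: negative B-score means less thallium flux so channel inhibition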
KCNQ1 pot = potentiates or activates the human KCNQ1 potassium channel; P51787; 310,000 compounds, 0.35% hits; B-score at 10 µM; CHO-K1 KCNQ1, thallium flux FluxOR fluorescence; hits give high values; AID 2648;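 active = fluorescence ratio B-score, a plate-corrected score, at least three library SD, with initial intensity B-score within 5 SD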
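Assay system: CHO-K1 cells stably expressing KCNQ1. Medium: assay buffer for compound exposure, DMSO matched across wells. Timing: 37 °C overnight plating, 90-min dark dye load, 20-min compound pretreatment. Signal: kinetic FluxOR fluorescence, 10 s baseline plus 110 s post-stimulus.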
KCNK3 block = human KCNK3 channel inhibition, primary screen | CHO-KCNK3 thallium flux, FluxOR fluorescence; hits give low values | 340,000 compounds, 0.84% hits | O14649 | B-score at 10 µM;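 active = B-score under library mean minus 4 SD, starting fluorescence ratio at most library mean plus 5 SD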;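 also: more negative B-score means stronger inhibition of thallium flux through KCNK3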
Target sequence (O14649 whole entry, looked up): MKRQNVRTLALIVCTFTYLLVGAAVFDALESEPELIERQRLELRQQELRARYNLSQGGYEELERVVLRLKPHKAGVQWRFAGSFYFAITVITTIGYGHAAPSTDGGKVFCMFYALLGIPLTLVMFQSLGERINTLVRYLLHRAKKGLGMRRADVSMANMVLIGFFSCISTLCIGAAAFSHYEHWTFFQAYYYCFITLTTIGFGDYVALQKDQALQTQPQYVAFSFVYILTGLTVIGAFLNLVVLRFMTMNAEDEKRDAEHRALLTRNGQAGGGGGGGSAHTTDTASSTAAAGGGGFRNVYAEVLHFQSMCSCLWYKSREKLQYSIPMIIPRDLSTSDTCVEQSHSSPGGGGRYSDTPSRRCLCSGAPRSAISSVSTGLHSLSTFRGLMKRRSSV
KCNQ1 block = blocks the human KCNQ1 potassium channel; CHO-K1 KCNQ1, FluxOR thallium flux fluorescence; hits give high values; 310,000 compounds, 1.3% hits; AID 2642; B-score at 10 µM;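 active = compounds whose thallium flux B-score, printed positive for inhibition, exceeds three library SD while starting fluorescence stays within three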;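 also: channel opened by potassium depolarization with thallium stimulus after 20 min compound exposure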
hERG rescue = hERG (human) protection from proarrhythmic block | Q12809 | CHO-hERG, FluxOR thallium flux, dofetilide IC70 present | activation (rescue from dofetilide block), less the hit threshold, % at 10 µM | 310,000 compounds, 0.51% hits;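 active = activation above the mean of controls blocked by dofetilide plus 5 SD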;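 also: thallium influx through hERG after potassium depolarization seen as dye fluorescence rise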
Hits are given with their value; 0 = inactive; - = no result given.

SMILES	KCC2 mod	KCNK9 inh	KCNQ1 pot	KCNK3 block	KCNQ1 block	hERG rescue
C[C@H](NC(=O)c1nc[nH]c1C(=O)N1CCc2ccccc2C1)c1ccccc1	-	-	-	0	-	-
O=C(NC(=S)N1CCN(c2c(Cl)cccc2[N+](=O)[O-])CC1)c1cccs1	-	0	49	0	0	0
CCn1cc(/C=C(\NC(=O)c2ccc(OC)c(OC)c2)C(=O)NCCN2CCOCC2)c2ccccc21	-	0	0	0	0	0
CC(C)Oc1cccc(C(=O)N2CCCC2)c1	0	0	0	0	0	19.4
CCN(CC)C(=O)Cn1cc(S(=O)(=O)CC(=O)NCc2ccc(C)cc2)c2ccccc21	-	0	0	0	0	0
O=C1c2cccc3cccc(c23)N1Cc1ccc(F)cc1	0	0	0	0	0	0
CCN1CCN(Cc2c(O)ccc3c2O/C(=C\C=C\c2ccccc2OC)C3=O)CC1	0	0	0	0	6	0
Cc1ccc(S(=O)(=O)NN2C(=O)c3ccccc3NC2c2cccc(O)c2)cc1 (centres undefined)	0	0	0	0	0	0
CC1=CC(C/C(C)=C/COc2ccc3ccc(=O)oc3c2)OC1=O (centres undefined)	0	0	0	0	0	0
CCc1nc(NCC2CCCO2)c2oc3ccccc3c2n1 (centres undefined)	0	0	0	-28	0	0
Cc1ccccc1NC(=O)CN1C(=O)S/C(=C\c2cccn2-c2cccc(C(=O)O)c2)C1=O	-	0	0	0	0	0
COc1ccc(NC(=O)C2Cc3cc(S(=O)(=O)N4CCCCC4)ccc3N2C(C)=O)cc1Cl (centres undefined)	-	0	0	0	0	0
Cc1ccc(-c2csc3ncnc(Nc4ccc(C(=O)O)cc4)c23)cc1	0	0	0	0	0	0
CC(C)c1ccc(/C=C2\Oc3c(ccc(O)c3CN3CCN(C)CC3)C2=O)cc1	0	0	0	0	0	0
COc1ccc(CNC(=O)C[C@H]2C(=O)N(Cc3ccccc3)C[C@@H]2Cc2ccccc2)cc1	-	0	0	0	0	0
CN1/C(=C\C(=S)Nc2ccccc2)C(C)(C)c2ccccc21	0	-6.9	0	0	0	0
O=c1c2c(nc3c(-c4cccc(Br)c4)c[nH]n13)CCCC2	21	0	0	0	0	0
Cc1ccc(-n2c(SCC(=O)N(C)C3CCS(=O)(=O)C3)nc3ccccc3c2=O)c(C)c1 (centres undefined)	-	-	-	-9.2	-	-
Cc1cccc(NC(=O)C2c3ccccc3C(=O)N3CCc4ccccc4C23)n1 (centres undefined)	-	-7.4	0	0	0	0
CCOC(=O)Cn1c(S(=O)(=O)Cc2ccc(Cl)cc2)nc(-c2ccccc2)c1-c1ccccc1	0	-6.8	0	0	0	0
Cc1ccc(C2=NOC(=O)/C2=C\C=C\c2ccccc2)cc1	0	0	8	0	0	0
O=C(NCc1ccco1)c1ccc2c(=O)n(Cc3ccco3)c(SCC(=O)N3CCCC3)nc2c1	0	-	-	0	-	-
O=C(c1ccc(COc2ccccc2Br)cc1)N1CCCCC1	0	0	0	0	0	0
O=C1CS/C(=N/N=C/c2ccco2)N1Cc1ccc(F)cc1	0	0	0	0	0	0
CCNc1nc(NCC)n2c(SCC(=O)Nc3cc(OC)ccc3OC)nnc2n1	-	0	0	0	0	0
SMILES	KCC2 mod	KCNK9 inh	KCNQ1 pot	KCNK3 block	KCNQ1 block	hERG rescue
CCOc1ccccc1NC(=O)c1cccc(S(=O)(=O)N(Cc2ccccc2)c2ccccc2OC)c1	0	-6.9	0	0	0	0
Cc1cc(=O)oc2cc(OC(C(=O)O)c3ccccc3)ccc12 (centres undefined)	-	0	0	0	0	6.7
Cc1nn(C)c(=O)n1N(C)c1ncc(C(F)(F)F)cc1Cl	0	0	0	0	0	0
CC(=O)Nc1ccc(NC(=O)C(C)OC(=O)C23CC4CC(CC(Cl)(C4)C2)C3)cc1 (centres undefined)	-	-	-	0	-	-
NC(=O)c1ccccc1NC(=O)CSc1nc2ccccc2c(=O)[nH]1	-	0	0	0	0	0
O=C1C=C(c2ccccc2)OC(=O)C1C(=O)c1ccccc1 (centres undefined)	0	0	0	0	0	5.4
CCOC(=O)CN1NC2(CCC(C(C)(C)C)CC2)NC1=S (centres undefined)	0	0	0	0	0	8.7
Cn1c(=O)c2c(ncn2CC(=O)N/N=C/C(Cl)=C/c2ccccc2)n(C)c1=O	0	0	11	0	0	0
C/C(N)=C(/C#N)C(=O)CSc1nc2cc(Cl)ccc2c(=O)n1-c1ccc(C)cc1	8.7	0	0	0	0	0
O=C(CSc1nc(-c2ccc(Cl)cc2)cs1)Nc1cccc([N+](=O)[O-])c1	0	0	0	0	6	0
COc1ccc(OC)c(NC(=S)N2CCC(C(O)(c3ccccc3)c3ccccc3)CC2)c1	0	0	44	0	0	0
C[C@]12CC[C@@H]3c4ccc(O)cc4CC[C@H]3[C@@H]1CC[C@@H]2OC(=O)CCC1CCCC1	-	0	0	0	0	0
CC(=O)O[C@@H]1[C@@H](O)[C@@H](O)[C@H](Oc2c(-c3ccc(O)cc3)oc3c(CC=C(C)C)c(O)cc(O)c3c2=O)O[C@H]1C	-	0	0	-	6	0
Cc1cccc2sc(NC(=O)C3CCN(S(=O)(=O)c4cc([N+](=O)[O-])ccc4Cl)CC3)nc12	0	0	0	0	11	0
CCC1CCCCN1C(=S)NC(=O)c1ccc([N+](=O)[O-])cc1 (centres undefined)	46	0	18	0	0	16
Cc1ccc(C(=O)CC(=O)c2cc(Cl)ccc2O)cc1	-	0	30	0	0	0
C=CC(=O)Nc1ccc(Nc2nc(NC3CCC(N(C)C)CC3)nc3c2ncn3C(C)C)cc1 (centres undefined)	-	-	-	0	-	-
O=C(COc1ccc2ccccc2c1Br)Nc1cccnc1	-	0	0	0	0	23
Cc1ccc(N=C/C(C(=O)C(F)(F)F)=C(\O)c2cccs2)cc1	0	0	0	0	0	0
O=C(c1ccco1)N1CCN(S(=O)(=O)c2ccc(C3CCCCC3)cc2)CC1	-	0	0	0	0	8.2
CCOc1ccc(NC(=O)C2CCN(S(=O)(=O)CC)CC2)cc1	-	0	0	0	0	0
CC(CC1C(C#N)=C(N)SC(N)=C1C#N)c1ccccc1 (centres undefined)	0	0	0	0	7	0
CC(=O)c1ccc(OCC(=O)NCC2(N3CCCCC3)CCCCC2)cc1	0	0	0	0	0	0
COc1ccc(NC2=NC(=S)N(c3ccccc3C)C23CCCCC3)cc1	89	0	0	0	0	0
Cc1cc(/C=C(\C#N)C(=O)NC2CCCCCC2)c(C)[nH]1	0	0	0	0	0	0
SMILES	KCC2 mod	KCNK9 inh	KCNQ1 pot	KCNK3 block	KCNQ1 block	hERG rescue
CN(N=Nc1cccc([N+](=O)[O-])c1)c1ccccc1	-	-6.7	0	0	0	0
COc1cc(NS(=O)(=O)c2ccc(NC(C)=O)cc2)nc(OC)n1	-	0	0	0	0	0
CNC(=S)N/N=C(\C)c1ccc(C)c(C)c1	5.1	0	0	0	0	0
Cc1cc(C(=O)COC(=O)c2ccc([N+](=O)[O-])o2)c(C)n1CC1CCCO1 (centres undefined)	0	0	0	0	0	0
Cc1cc(C(=O)N2CCN(C(c3ccccc3)c3ccccc3)CC2)no1	0	0	0	0	0	0
CCC1(c2ccccc2)NC(=O)N(CC(=O)Nc2cc(C(F)(F)F)ccc2N2CCCC2)C1=O (centres undefined)	-	0	0	0	0	0
